The source made the active and inactive calls. No cut-off for these calls is given here.
Columns and labels:
Quadruplex DNA [1] = assay: Binding affinity to 6-FAM/TAMRA labeled cMYC G-quadruplex DNA (unknown origin) in potassium cacodylate buffer assessed as change in melting temperature at 1 uM at pH 7.4 by FRET-Based DNA melting assay; format: nucleic-acid assay
Summary of the method: (§1)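 FRET melting: FAM/TAMRA dual-labelled oligos (G4: TG4AG3TG4AG3TG4A2G2; duplex: CA5T5GCA5T5G) annealed at 400 nM in 60 mM potassium cacodylate pH 7.4 (95 °C 5 min, cool 0.1 °C/min). Melting run on 200 nM oligo ± 1 μM ligand; excitation 480 nm, emission 530 nm, 37–95 °C, 30 reads per °C. ΔTm versus ligand-free DNA.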

dsDNA [2] = assay: Binding affinity to 6-FAM/TAMRA labeled double stranded DNA (unknown origin) in potassium cacodylate buffer assessed as change in melting temperature at 1 uM at pH 7.4 by FRET-Based DNA melting assay; format: nucleic-acid assay; summary of the method: as §1
Quadruplex DNA [3] = assay: Binding affinity to cMYC G-quadruplex DNA (unknown origin) in tris-KCL buffer by fluorimetric titration assay; format: nucleic-acid assay
Summary of the method: (§2)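 Fluorimetric titration: unlabelled pre-folded G4 (TG4AG3TG4AG3TG4A2G2) or duplex (CA5T5GCA5T5G) DNA added stepwise to 0.25 μM ligand in filtered, degassed 100 mM Tris·KCl pH 7.4; 25 °C, 1 cm quartz cuvette, excitation 300 nm. Apparent Kd from fitting emission intensity against [DNA] to a one-site Hill equation.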

Quadruplex DNA [4] = assay: Binding affinity to 6-FAM/TAMRA labeled cMYC G-quadruplex DNA (unknown origin) in potassium cacodylate buffer assessed as change in melting temperature at 1 uM at pH 7.4 in presence of 1 to 200 equiv calf thymus DNA by FRET-Based DNA melting assay; format: nucleic-acid assay
Summary of the method: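 Competition FRET melting: 0.2 μM FAM/TAMRA-labelled c-MYC G4 oligo with 1 μM ligand plus unlabelled calf-thymus duplex DNA at 1–200 equivalents of G4; ΔTm followed (excitation 480 nm, emission 530 nm, 37–95 °C ramp).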

Quadruplex DNA [5] = assay: Effect on native parallel topology of cMYC G-quadruplex DNA (unknown origin) assessed as formation of positive band at 260 nm up to 10 equiv concentration by CD spectroscopy; format: nucleic-acid assay
Quadruplex DNA [6] = assay: Effect on native parallel topology of cMYC G-quadruplex DNA (unknown origin) assessed as formation of negative band at 240 nm up to 10 equiv concentration by CD spectroscopy; format: nucleic-acid assay
Quadruplex DNA [7] = assay: Binding affinity to cMYC G-quadruplex DNA (unknown origin) assessed as increase in emission intensity at 0.25 uM in presence of increasing concentration of DNA by fluorimetric titration relative to control; format: nucleic-acid assay; summary of the method: as §2
dsDNA [8] = assay: Binding affinity to double stranded DNA (unknown origin) assessed as increase in emission intensity at 0.25 uM by fluorimetric titration relative to control; format: nucleic-acid assay; summary of the method: as §2
Quadruplex DNA [9] = assay: Displacement thiazole orange from cMYC G-quadruplex DNA (unknown origin) in tris-KCL buffer after 30 mins by FID assay; format: nucleic-acid assay
Summary of the method: (§3)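 Thiazole orange displacement: pre-folded G4 or duplex DNA (0.25 μM) with TO (0.50 μM) in 100 mM Tris–KCl pH 7.4, 30 min rt; compound added stepwise, 3 min equilibration each, spectra excited at 501 nm. Percent TO displaced = 100 − (FA×100/FA0) from emission area; DC50 read from displacement-versus-concentration plot.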

dsDNA [10] = assay: Displacement thiazole orange from double stranded DNA (unknown origin) in tris-KCL buffer after 30 mins by FID assay; format: nucleic-acid assay; summary of the method: as §3
HeLa [11] = assay: Cytotoxicity against human HeLa cells assessed as reduction in cell viability after 24 hrs by XTT assay; format: functional, cell-based
Summary of the method: (§4)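 XTT viability: HeLa (DMEM), A549 (Ham's F12K) or NKE (glutamine-supplemented RPMI 1640), all with 10% FBS, 37 °C, 5% CO2; 10^4–10^5 cells/well exposed to 0–50 μM compound for 24 h, in triplicate. XTT/PMS added 2 h at 37 °C; absorbance 450 nm; viability as percent of untreated control.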

A549 = assay: Cytotoxicity against human A549 cells assessed as reduction in cell viability after 24 hrs by XTT assay; format: functional, cell-based; conditions: A549, 24 h; summary of the method: as §4
[12] = Cytotoxicity against human NKE cells assessed as reduction in cell viability after 24 hrs by XTT assay; format: cell-based; summary of the method: as §4
Quadruplex DNA [13] = assay: Binding affinity to wild type cMYC G-quadruplex DNA promoter sequence (unknown origin) transfected in human Hela cells assessed as reduction in c-MYC promoter-linked expression at 1 uM incubated for 36 hrs by dual-luciferase reporter gene assay relative to control; format: cell-based
Summary of the method: (§5)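 Dual luciferase in HeLa: 0.2 μg c-MYC Del4 firefly reporter (wild-type or G-to-A mutant G-rich region) co-transfected with 30 ng pRL-TK Renilla control, Lipofectamine 2000, serum-free DMEM; after 8 h switched to complete medium with ligand at 1 or 1.5 μM. Lysed at 36 h; firefly activity normalised to Renilla.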

Quadruplex DNA [14] = assay: Binding affinity to wild type cMYC G-quadruplex DNA promoter sequence (unknown origin) transfected in human Hela cells assessed as reduction in c-MYC promoter-linked expression at 1.5 uM incubated for 36 hrs by dual-luciferase reporter gene assay relative to control; format: cell-based; summary of the method: as §5
Quadruplex DNA [15] = assay: Binding affinity to cMYC G-quadruplex DNA in human HeLa cells assessed as reduction in cMYC protein expression after 24 hrs by Western blot analysis; format: cell-based
Summary of the method: (§6)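 Western blot, HeLa: 24 h ligand exposure at 1.0, 1.5 or 2.0 μM; lysis in 20 mM Tris/100 mM NaCl/1 mM EDTA/0.5% Triton X-100, protein by Folin-Lowry; 70 μg on 12% SDS-PAGE, nitrocellulose, 4% BSA block; rabbit anti-c-MYC and mouse anti-GAPDH overnight at 4 °C, HRP secondaries 2 h; bands quantified densitometrically.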

Quadruplex DNA [16] = assay: Binding affinity to cMYC G-quadruplex DNA in human HeLa cells assessed as reduction in cMYC protein expression at 1 uM after 24 hrs by Western blot analysis relative to control; format: cell-based; summary of the method: as §6
Quadruplex DNA [17] = assay: Binding affinity to cMYC G-quadruplex DNA in human HeLa cells assessed as reduction in cMYC protein expression at 1.5 uM after 24 hrs by Western blot analysis relative to control; format: cell-based; summary of the method: as §6
Quadruplex DNA [18] = assay: Binding affinity to cMYC G-quadruplex DNA in human HeLa cells assessed as reduction in cMYC protein expression at 2 uM after 24 hrs by Western blot analysis relative to control; format: cell-based; summary of the method: as §6
[19] = Drug level in human HeLa cell nucleus at 0.5 uM measured after overnight incubation by NucRed647-staining based confocal microscopy; format: ADME, subcellular
Summary of the method: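 Confocal: HeLa on coverslips treated overnight with 0.5 μM ligand, fixed 12 min in 1:1 acetone/methanol at −20 °C, nuclei stained with NucRed 647 Live 10 min in the dark; ligand localisation imaged by confocal laser scanning.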

Quadruplex DNA [20] = assay: Binding affinity to cMYC G-quadruplex DNA in human HeLa cells assessed as induction of DNA damage by measuring increase in gammaH2AX foci at 1 to 2 uM measured after overnight incubation by alexafluor-647-based flow cytometry; format: cell-based
Summary of the method: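 γH2AX flow cytometry: HeLa treated overnight with 1 or 2 μM ligand, trypsinised, fixed in 1% paraformaldehyde 30 min rt, permeabilised with 0.03% saponin 20 min, then stained 3 h with Alexa Fluor 647 anti-γH2AX (1:100 in PBS + 0.1% FBS).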

Quadruplex DNA [21] = assay: Binding affinity to cMYC G-quadruplex DNA (unknown origin) assessed as induction of red shift at 0.25 uM in presence of increasing concentration of DNA by fluorimetric titration relative to control; format: nucleic-acid assay; summary of the method: as §2
Quadruplex DNA [22] = assay: Binding affinity to cMYC G-quadruplex DNA G to A mutant promoter sequence (unknown origin) transfected in human Hela cells assessed as reduction in c-MYC promoter-linked expression at 1 to 1.5 uM incubated for 36 hrs by dual-luciferase reporter gene assay relative to control; format: cell-based; summary of the method: as §5
HeLa [23] = assay: Effect on GAPDH protein expression in human HeLa cells at 1 to 2 uM after 24 hrs by Western blot analysis relative to control; format: ADME, cell-based; summary of the method: as §6
dsDNA [24] = assay: Binding affinity to double stranded DNA (unknown origin) in tris-KCL buffer by fluorimetric titration assay; format: nucleic-acid assay; summary of the method: as §2
Quadruplex DNA [25] = assay: Binding affinity to cMYC G-quadruplex DNA G to A mutant promoter sequence (unknown origin) transfected in human Hela cells assessed as reduction in c-MYC promoter-linked expression at 1.5 uM incubated for 36 hrs by dual-luciferase reporter gene assay relative to control; format: cell-based; conditions: in the assay text read “wild-type promoter sequence” for “G to A mutant promoter sequence”; summary of the method: as §5
Quadruplex DNA [26] = assay: Binding affinity to cMYC G-quadruplex DNA (unknown origin) assessed as reduction in fluorescence intensity at 0.25 uM by fluorimetric titration relative to control; format: nucleic-acid assay; summary of the method: as §2
dsDNA [27] = assay: Binding affinity to double stranded DNA (unknown origin) assessed as reduction in fluorescence intensity at 0.25 uM by fluorimetric titration relative to control; format: nucleic-acid assay; summary of the method: as §2

Row | Structure (SMILES) | ΔTm (Quadruplex DNA [1]) | ΔTm (dsDNA [2]) | Kd (Quadruplex DNA [3]) | DC50 (Quadruplex DNA [9]) | DC50 (dsDNA [10]) | IC50 (HeLa [11]) | IC50 (A549) | IC50 [12] | further results
1 | COc1ccc(-c2ccc3c(c2)c2cc(CNc4ccc(Br)cc4C)ccc2n3CCCN(C)C)cc1 | 3.3 °C | 0.44 °C | – | – | – | – | – | – | –
2 | COc1ccc(-c2ccc3c(c2)c2cc(CNc4ccc(O)cc4)ccc2n3CCCN(C)C)cc1 | 0.7 °C | 1.9 °C | – | – | – | – | – | – | –
3 | COc1ccc(-c2ccc3c(c2)c2cc(CNc4ccc([N+](=O)[O-])cc4)ccc2n3CCCN(C)C)cc1 | 3.4 °C | 2.4 °C | – | – | – | – | – | – | –
4 | COc1ccc(-c2ccc3c(c2)c2cc(CNc4ccc(C#CCN(C)C)cc4)ccc2n3CCCN(C)C)cc1 | 5 °C | 3.79 °C | – | – | – | – | – | – | –
5 | COc1ccc(-c2ccc3c(c2)c2cc(CNC4CC4)ccc2n3CCCN(C)C)cc1 | 3.5 °C | 1.1 °C | – | – | – | – | – | – | –
6 | COc1ccc(-c2ccc3c(c2)c2cc(CNc4ccc(OCCCN(C)C)cc4)ccc2n3CCCN(C)C)cc1 | 23.4 °C | 0.58 °C | 1.08 µM | 2.25 µM | > 30 µM | 2.5 µM | 6.4 µM | > 50 µM | Activity (Quadruplex DNA [4]): Active; Activity (Quadruplex DNA [5]): inactive; Activity (Quadruplex DNA [6]): inactive; fold change (FC) (Quadruplex DNA [7]): 4.4; Activity (dsDNA [8]): inactive; inhibition (Quadruplex DNA [13]): 31%; inhibition (Quadruplex DNA [14]): 45%; inhibition (Quadruplex DNA [15]): Dose-dependent effect; inhibition (Quadruplex DNA [16]): 27%; inhibition (Quadruplex DNA [17]): 57%; inhibition (Quadruplex DNA [18]): 65%; Drug uptake [19]: Active; Activity (Quadruplex DNA [20]): Active; Activity (Quadruplex DNA [21]): Active; Activity (Quadruplex DNA [22]): inactive; Activity (HeLa [23]): Non-Toxic
7 | COc1ccc(-c2ccc3c(c2)c2cc(CNCCCN(C)C)ccc2n3CCCN(C)C)cc1 | 5.3 °C | 7.2 °C | – | – | – | – | – | – | –
8 | CCCCNCc1ccc2c(c1)c1cc(-c3ccc(OC)cc3)ccc1n2CCCN(C)C | 13.6 °C | 9.5 °C | 5.72 µM | 8.01 µM | > 30 µM | 2 µM | 4.3 µM | > 50 µM | Kd (dsDNA [24]): 6.63 µM; inhibition (Quadruplex DNA [25]): 14%
9 | C#CCNCc1ccc2c(c1)c1cc(-c3ccc(OC)cc3)ccc1n2CCCN(C)C | 11.8 °C | 8.5 °C | 7.17 µM | > 25 µM | > 30 µM | 11.5 µM | > 25 µM | > 50 µM | Kd (dsDNA [24]): 7.03 µM; fold change (FC) (Quadruplex DNA [26]): 1.5; fold change (FC) (dsDNA [27]): 1.5; Activity (Quadruplex DNA [22]): inactive
10 | COc1ccc(-c2ccc3c(c2)c2cc(CNc4nccs4)ccc2n3CCCN(C)C)cc1 | 3.2 °C | 1.15 °C | – | – | – | – | – | – | –

— ChEMBL document CHEMBL4371043, “Dynamic Generation of G-Quadruplex DNA Ligands by Target-Guided Combinatorial Chemistry on a Magnetic Nanoplatform” (J Med Chem, 2019)
